The values below come from ChEMBL document CHEMBL1133997, “2,2-Dimethyl-4,5-diaryl-3(2H)furanone derivatives as selective cyclo-oxygenase-2 inhibitors” (Bioorg Med Chem Lett, 2001).

Assay [1] has as its target T1, Prostaglandin G/H synthase 1 (Mus musculus, UniProt P22437).
T1 sequence (P22437 whole entry): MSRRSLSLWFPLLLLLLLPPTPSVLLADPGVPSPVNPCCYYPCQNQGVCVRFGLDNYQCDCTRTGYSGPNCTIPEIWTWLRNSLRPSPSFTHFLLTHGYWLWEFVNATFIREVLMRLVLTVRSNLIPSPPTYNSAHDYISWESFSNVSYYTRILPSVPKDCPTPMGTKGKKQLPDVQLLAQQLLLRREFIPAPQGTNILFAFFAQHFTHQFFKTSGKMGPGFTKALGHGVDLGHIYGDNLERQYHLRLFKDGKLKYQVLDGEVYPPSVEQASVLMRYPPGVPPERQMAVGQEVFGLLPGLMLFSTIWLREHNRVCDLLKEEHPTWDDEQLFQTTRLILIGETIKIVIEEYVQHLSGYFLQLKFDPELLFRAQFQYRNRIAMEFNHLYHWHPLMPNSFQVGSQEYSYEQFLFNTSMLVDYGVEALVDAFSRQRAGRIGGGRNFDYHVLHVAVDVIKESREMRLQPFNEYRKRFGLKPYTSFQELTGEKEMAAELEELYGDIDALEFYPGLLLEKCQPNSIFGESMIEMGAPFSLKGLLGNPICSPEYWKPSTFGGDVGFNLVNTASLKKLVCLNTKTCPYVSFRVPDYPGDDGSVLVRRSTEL
Briefly: Ability to inhibit Prostaglandin G/H synthase 1 by using freshly harvested mouse peritoneal macrophages.

The target of assay [2] is T2, Prostaglandin G/H synthase 2 (Mus musculus, UniProt Q05769).
T2 sequence (Q05769 whole entry): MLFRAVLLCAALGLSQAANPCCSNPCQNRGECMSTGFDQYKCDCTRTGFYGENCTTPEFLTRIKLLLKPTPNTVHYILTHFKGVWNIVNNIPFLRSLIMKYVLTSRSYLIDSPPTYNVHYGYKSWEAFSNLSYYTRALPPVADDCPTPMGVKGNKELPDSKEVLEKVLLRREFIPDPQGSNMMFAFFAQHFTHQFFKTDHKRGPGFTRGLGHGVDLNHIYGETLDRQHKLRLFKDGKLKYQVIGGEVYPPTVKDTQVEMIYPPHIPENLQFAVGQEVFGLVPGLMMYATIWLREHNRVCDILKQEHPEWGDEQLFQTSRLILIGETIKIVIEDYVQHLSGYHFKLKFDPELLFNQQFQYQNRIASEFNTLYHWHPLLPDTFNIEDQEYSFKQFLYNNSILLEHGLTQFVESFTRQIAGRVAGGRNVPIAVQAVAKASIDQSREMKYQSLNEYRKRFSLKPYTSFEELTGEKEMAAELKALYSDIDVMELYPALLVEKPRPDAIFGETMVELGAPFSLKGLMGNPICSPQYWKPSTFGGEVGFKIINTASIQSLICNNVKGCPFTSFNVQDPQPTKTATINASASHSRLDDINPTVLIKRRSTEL
Briefly: Ability to inhibit Prostaglandin G/H synthase 2 by using freshly harvested mouse peritoneal macrophages.

For assay [3], the system named is Rattus norvegicus. Nature of the assay: In vivo inhibitory activity against carrageenan induced paw edema in Sprague-Darley rats after oral administration of the compound. It counts as functional. The procedure, abridged:
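Sprague–Darley rats were given compound orally at 3 mg/kg body weight. Read-out was percent inhibition of paw edema, using five animals per group.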
For orientation: In the carrageenan paw model, swelling and tenderness develop within hours.

The species entered for assay [4] is Rattus norvegicus. Nature of the assay: Effective dose required for the inhibition of adjuvant arthritis in Sprague-Darley rats. It counts as functional. The method, boiled down: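 Adjuvant-induced arthritis in Sprague–Darley rats, with compound dosed daily (mg/kg/day).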

By IC50 is commonly meant the point on the concentration scale where inhibition reaches its midpoint. Consider `Cc1ccccc1C1=C(c2ccc(S(C)(=O)=O)cc2)OC(C)(C)C1=O`, for which the IC50 in assay [1] is 56.1 µM; in assay [2] it was 842 nM. As usually defined, the Inhibition is the drop in the measured response relative to a control, in per cent. Compound `CC1(C)OC(c2ccc(S(C)(=O)=O)cc2)=C(c2cccc(Cl)c2)C1=O` yielded an Inhibition in the assay with Rattus norvegicus [3] of 32%.

For the compound `CC1(C)OC(c2ccc(S(C)(=O)=O)cc2)=C(c2ccccc2)C1=O`, the results for the IC50 in assay [1] and in assay [2] were 8.76 µM and 146 nM, respectively. What is called ED50 is the midpoint of the dose-response relation. `CC1(C)OC(c2ccc(S(C)(=O)=O)cc2)=C(c2cccc(F)c2)C1=O`: the ED50 in the assay listed under Rattus norvegicus [4] was 0.08 mg/kg/day. In assay [2], `CC1(C)OC(c2ccc(S(C)(=O)=O)cc2)=C(c2cc(F)cc(F)c2)C1=O` had an IC50 of 79.3 nM. Also, in the assay filed under Rattus norvegicus [4], the ED50 was found to be 0.03 mg/kg/day. For the compound `CC1(C)OC(c2ccc(S(C)(=O)=O)cc2)=C(c2cccc(C(F)(F)F)c2)C1=O`, the IC50 was 7.31 µM in assay [1] and 122 nM in assay [2]. Besides, in the assay filed under Rattus norvegicus [4], the ED50 was 0.06 mg/kg/day. `Cc1ccc(-c2cc(C(F)(F)F)nn2-c2ccc(S(N)(=O)=O)cc2)cc1` [CELECOXIB]: the ED50 in the assay listed under Rattus norvegicus [4] amounted to 0.2 mg/kg/day. The compound further came in with an Inhibition with Rattus norvegicus [3] of 31%. Compound `CS(=O)(=O)c1ccc(C2=C(c3ccccc3)C(=O)OC2)cc1` [ROFECOXIB] showed an IC50 in assay [2] of 191 nM.
